EBI2 block: EBI2 (human) antagonism; EBI2 beta-arrestin recruitment, luminescence, 7a,25-OHC stimulated; inhibition, % at 5 µM; actives 0.81% (n = 360,000); AID 651636; in the data active = inhibition above about 38%;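 also: enzyme fragment complementation signal reports receptor beta-arrestin coupling in cells; 0% = agonist plus DMSO wells and 100% = wells without agonist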
APJ ag: agonists of human APJ apelin receptor | AID 2520 | CHO-K1 APJ PathHunter beta-arrestin, luminescence; 0% DMSO wells, 100% apelin | activation, % at 20 µM | actives 0.11% (n = 330,000) | P35414;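 active = activation more than six SD over the plate average, tested at 20 µM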;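 also: 0% = DMSO alone and 100% = apelin-13 at 10 nM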
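Material: engineered CHO-K1 APJ arrestin reporter cells; amount: 1000 CHO-K1 reporter cells seeded per well; incubation: compound stimulation 90 min at 25 °C, detection 60 min; signal: luminescent beta-gal fragment complementation, chemiluminescent substrate; read-out basis: APJ agonist activity; controls: DMSO-only wells as negative, 10 nM Apelin-13 as positive control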
APJ antag: APJ receptor antagonism; P35414; CHO-K1 APJ beta-arrestin complementation, luminescence; inhibition, % at 20 µM; actives 0.32% (n = 330,000); AID 2521;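 active = inhibition above about 40% at 20 µM, limit read from the data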;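 also: cells challenged with 10 nM apelin-13 agonist together with compound; plate controls were apelin-13 plus DMSO wells for no effect and DMSO wells lacking apelin-13 for full effect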
CXCR6 inh: CXCR6 (human) receptor inhibition. O00574. CHO-K1 PathHunter CXCR6 beta-arrestin, luminescence. inhibition, % at 20 µM. actives 0.36% (n = 360,000). AID 602244; in the data active = inhibition above about 34%, passing the limit was not always enough;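 also: antagonist mode with CXCL16 agonist at 10 nM final; 0% = 10 nM CXCL16 with DMSO and 100% = unstimulated wells without agonist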
Target sequence (O00574 whole entry, looked up): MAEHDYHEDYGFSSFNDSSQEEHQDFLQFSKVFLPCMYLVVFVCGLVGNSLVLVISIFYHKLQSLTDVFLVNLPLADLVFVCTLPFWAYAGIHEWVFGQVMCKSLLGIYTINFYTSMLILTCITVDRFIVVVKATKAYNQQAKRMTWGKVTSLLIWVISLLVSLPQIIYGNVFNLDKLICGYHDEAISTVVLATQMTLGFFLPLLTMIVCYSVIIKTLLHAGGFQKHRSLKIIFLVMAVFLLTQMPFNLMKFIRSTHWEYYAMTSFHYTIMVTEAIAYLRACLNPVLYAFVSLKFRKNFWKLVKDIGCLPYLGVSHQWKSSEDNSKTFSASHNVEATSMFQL
CCR6 antag: antagonists of human CCR6 receptor. P51684. CHO-K1 CCR6 PathHunter beta-arrestin, luminescence, CCL20-stimulated. inhibition, % at 20 µM. actives 0.49% (n = 340,000). AID 493098;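 active = compounds whose inhibition of the agonist-driven luminescence signal at 20 µM reaches about 50%, limit read from the data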;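 also: cells stimulated with CCL20 at 14 nM final; plate controls were DMSO with CCL20 for no effect and DMSO without agonist for full effect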
Target sequence (P51684 whole entry, looked up): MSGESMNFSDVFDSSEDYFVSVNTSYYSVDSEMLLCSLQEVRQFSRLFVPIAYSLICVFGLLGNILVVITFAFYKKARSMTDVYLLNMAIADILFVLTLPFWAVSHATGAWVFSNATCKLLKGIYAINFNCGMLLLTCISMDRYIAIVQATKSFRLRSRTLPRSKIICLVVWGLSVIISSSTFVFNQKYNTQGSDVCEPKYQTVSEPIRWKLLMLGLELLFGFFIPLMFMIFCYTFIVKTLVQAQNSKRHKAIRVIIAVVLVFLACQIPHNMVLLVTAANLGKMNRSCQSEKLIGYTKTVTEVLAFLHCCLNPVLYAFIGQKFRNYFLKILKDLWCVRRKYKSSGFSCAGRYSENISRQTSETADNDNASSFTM
APJ ag confirm: APJ receptor agonism confirmation; shares compounds with APJ ag; AID 2764; activation, % at 20 µM; CHO-K1 APJ PathHunter beta-arrestin, luminescence; actives 10% (n = 310);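 active = activation above 40%, taking the highest of four retests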;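 also: plate controls were DMSO wells for no effect and apelin-13 at 10 nM for full effect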
APJ antag conf: confirmation of human APJ apelin receptor antagonists; shares compounds with APJ antag; APJ beta-arrestin recruitment, luminescence, antagonist mode; inhibition, % at 20 µM; actives 66% (n = 950); in the data active = inhibition above about 50%
CXCR6 antag conf: confirmation of human CXCR6 receptor antagonists. shares compounds with CXCR6 inh. CHO-K1 CXCR6 PathHunter beta-arrestin, luminescence. inhibition, % at 20 µM. actives 65% (n = 700). AID 602409;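 active = mean inhibition over four retests above 40%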;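 also: receptor stimulated with 10 nM CXCL16 agonist; beta-galactosidase fragment complementation upon beta-arrestin recruitment to receptor; plate controls were CXCL16 plus DMSO for no effect and DMSO without CXCL16 for full effect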
Active calls of the source: *; . = no result shown. Compounds with a hit are over-represented: about 1.5% of the library has one in this group of screens.

SMILES	EBI2 block	APJ ag	APJ antag	CXCR6 inh	CCR6 antag	APJ antag conf	others
O=[N+]([O-])c1cccc(N/N=C/c2cc([N+](=O)[O-])ccc2O)c1	14.9	-5.7	46.5*	21.7	45.5	48.8
OC[C@@H]1CN(Cc2ccco2)C[C@H](n2cnc3c(N4CCOCC4)ncnc32)O1	-11.7	.	.	0.2	.	.
Cc1ccc2c(=O)c(CN3CCCCCC3)c(C)[nH]c2c1C	-4.4	24.9*	12.7	0.6	1.0	.	APJ ag confirm=34.2
COc1cc(/C=C2\SC(=O)N(c3ccc(Cl)cc3)C2=O)cc([N+](=O)[O-])c1O	35.3	.	.	46.4*	77.4*	.	CXCR6 antag conf=56.4*
CCOc1ccccc1-c1cc(NC)ncn1	-1.9	.	.	3.3	.	.
O=c1cc(CSc2ccc(Cl)cc2)nc(-c2ccccn2)[nH]1	48.2*	-11.4	51.0*	54.3*	79.1*	69.8*	CXCR6 antag conf=68.1*
COc1ccc(C(=O)/C=C/Sc2nc3ccccc3o2)cc1	36.4	3.1	1.1	45.5*	61.8*	.	CXCR6 antag conf=44.6*
CCOc1ccc(CCNC(=O)c2cccnc2N2CCCC2)cc1OCC	-0.7	-2.4	58.3*	2.8	-1.6	51.7*
CC(=O)Oc1ccc(Cn2c(C)c(C(=O)NCc3ccccc3C(F)(F)F)sc2=O)cc1	5.1	.	.	0.9	.	.
COCCN1C(=O)CCC1(C)C(=O)NC1CCCCC1 (stereo unspecified)	-9.8	.	.	-3.4	.	.
COc1cc(C(O)c2nc(-c3csc4ccccc34)cs2)ccc1F (stereo unspecified)	-2.0	.	.	-9.8	.	.
CCCC(=O)OCCNc1cc(SCc2ccco2)c2nonc2c1[N+](=O)[O-]	-26.0	4.6	-22.9	38.2*	67.4*	.	CXCR6 antag conf=52.7*
Cc1ccc2nsnc2c1NC(=O)Cc1ccc(Cl)cc1	8.1	-5.0	45.2*	8.2	19.1	47.2
O=[N+]([O-])c1cnc(Sc2ccncn2)s1	25.6	13.9	54.7*	75.0*	80.5*	67.3*
N#Cc1nc(-c2ccc(OCc3ccc(Cl)cc3)cc2)oc1N1CCOCC1	-15.6	25.2*	0.6	2.9	7.3	.	APJ ag confirm=3.7
C/C=C\C=C/C(=O)Nc1cccc(C2=NOC3(C2)C[C@@H](C(N)=O)N(C(=O)COc2ccc(Cl)cc2)C3)c1 (stereo partly specified)	39.0	-0.3	-0.2	-3.5	2.8	.
Nc1nc(NS(=O)(=O)c2ccc(Cl)cc2)nn1-c1ccccc1	-4.8	2.0	6.1	8.4	2.7	.
CCOC(=O)c1c(NC(=O)c2ccn(CC)n2)sc2c1CCC2	-2.9	-2.1	3.6	5.7	11.6	.
COc1cc(/C=C2\SC(=O)N(c3cccc(Cl)c3)C2=O)cc([N+](=O)[O-])c1O	17.5	-9.3	48.0*	34.7	67.5*	58.5*
Cc1ccc(C(=O)N2CCN(c3ccccn3)CC2)cc1	-0.4	-5.9	-12.2	-8.5	3.6	.
Cn1c(N)c(S(=O)(=O)N2CCN(c3ccccc3Cl)CC2)c(=O)n(C)c1=O	5.6	-1.4	-1.7	-2.7	-18.4	.
CCCCn1nc(C(=O)Nc2c(C)n(C)n(-c3ccccc3)c2=O)c2ccccc2c1=O	-5.8	-2.7	2.3	3.6	13.5	.
Cc1cccc(NC(=S)NC(=O)CCc2ccccc2)c1	14.7	19.2*	-82.3	-19.0	-35.2	.	APJ ag confirm=25.4
Cc1ccc(C(=O)NC(=S)Nc2cccc3nsnc23)cc1	1.6	-3.1	9.2	12.3	45.4	.
Cc1nnc2c(N(C)S(=O)(=O)c3ccccc3)nc3ccccc3n12	4.8	-0.7	6.2	2.5	22.5	.
SMILES	EBI2 block	APJ ag	APJ antag	CXCR6 inh	CCR6 antag	APJ antag conf	others
CC(C)(C)NC(=O)C(c1ccc(C(F)(F)F)cc1)n1c(=O)c(-c2cc3ccccc3[nH]2)nc2ccccc21 (stereo unspecified)	10.4	.	.	.	.	.
O=C(NCc1ccco1)c1ccc2sc([C@H]3C[C@H](O)[C@@H](CO)O3)nc2c1	-9.0	.	.	-5.1	.	.
CC1=CC(=O)C(C(C)C)=C/C1=N/OS(=O)(=O)c1ccccc1	-44.1	184.6*	-34.6	-2.9	7.3	.	APJ ag confirm=77.7*
COc1ccc([N+](=O)[O-])cc1C(=O)Nc1ccc(Cc2ccncc2)cc1	5.8	15.9*	8.1	-2.5	6.8	.	APJ ag confirm=11.6
Cc1cccn2c(=O)c3cc(C(=O)NCC4CCCO4)c(=N)n(CCN4CCOCC4)c3nc12 (stereo unspecified)	-9.1	30.6*	-5.9	8.1	-1.7	.	APJ ag confirm=-4.5
O=C(NCCc1cnc[nH]1)c1cccs1	-6.9	-4.1	43.3*	5.3	6.6	32.8
O=C(CCC(=O)OCC(=O)c1ccc(Cl)cc1Cl)Nc1cccc2cccnc12	8.9	-11.6	64.3*	12.0	62.4*	92.4*
C=CCNc1oc(Cc2cccc3ccccc23)nc1C#N	-3.6	-3.0	2.7	2.2	6.9	.
CCOc1ccc(/C=C/[N+](=O)[O-])c2ccccc12	9.8	16.3*	-24.0	60.2*	.	.	APJ ag confirm=-3.0;CXCR6 antag conf=52.0*
COCc1cc(=O)[nH]c(Nc2nc3ccccc3o2)n1	4.7	-1.3	17.7	16.3	-0.5	.
CCOC(=O)C1=NN(C(=O)c2ccccc2)C(O)(c2ccc(C)cc2)C1 (stereo unspecified)	-2.5	-3.2	-2.7	8.3	12.3	.
CC1(C(=O)NCc2ccccc2)CN(S(C)(=O)=O)CC(=O)N1CCc1c[nH]c2ccccc12 (stereo unspecified)	-6.9	.	.	.	.	.
Cc1cc(C)c2sc(N(CCCN(C)C)C(=O)c3ccc(S(=O)(=O)N4CCc5ccccc5C4)cc3)nc2c1	-3.0	66.0*	-9.3	-3.0	.	.	APJ ag confirm=44.5*
COc1ccc(-c2cn3c(C)c(C(=O)Nc4cccc(NC(C)=O)c4)sc3n2)cc1	41.5	16.9*	-31.2	-10.5	5.6	.	APJ ag confirm=17.5
Cc1cc(C)c2sc(N(CCCN(C)C)C(=O)c3ccc(S(=O)(=O)N4CCCc5ccccc54)cc3)nc2c1	0.1	-3.0	46.8*	18.7	13.6	56.6*
Cc1cc2ccccn2c1C(=O)c1nc(N2CCOCC2)ncc1Cl	3.2	-0.4	4.2	-0.2	-4.7	.
Cn1c(=O)[nH]c(=O)c2c1nc(Sc1nc3ccccc3s1)n2Cc1ccccc1	17.1	-10.5	53.7*	51.6*	68.1*	49.5	CXCR6 antag conf=53.7*
COc1cccc(C(C(=O)NC2CCCCC2)N(C(=O)Cc2cccs2)c2ccc(-n3cnnn3)c(OC)c2)c1 (stereo unspecified)	10.4	-3.4	5.8	6.2	2.2	.
Cc1cc(C)c2c(=O)n(CC(=O)NC3CCCC3)sc2n1	15.7	1.7	-26.9	99.3*	14.9	.	CXCR6 antag conf=33.7
O=C(C=Cc1ccccn1)c1ccccc1	-12.5	.	.	21.4	39.2	.
CCOc1ccccc1-c1nc(-c2ccc(NC(=O)Cc3ccc(OC)cc3)cc2)no1	0.5	21.9*	-9.5	-0.2	-1.3	.	APJ ag confirm=20.2
CC1(C(=O)Nc2ccc(Cl)c(Cl)c2)CCN1C(=O)Cc1ccc(-c2ccccc2)cc1 (stereo unspecified)	-6.9	.	.	3.0	.	.
